Screening results as filed in PubChem BioAssay.
The list is not random: actives were taken first. Their share in the collection is about 3%.
Apaf1 inhib: inhibitors of human Apaf-1 apoptosome, primary screen, biochemical, DEVD-Rh110 fluorescence, uHTS; inhibition, % at 20 µM; 0.71% of 330,000 active; reconstituted apoptosome caspase-3 activity; Apoptotic protease-activating factor 1 (Homo sapiens), O14727; active = inhibition of at least 40% at 20 µM;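 note: plate controls were DMSO wells for no effect and DEVD-CHO caspase inhibitor wells for full effect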
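detection = Rh110 fluorescence intensity | test system = biochemical Apaf-1 apoptosome reconstitution | also added = cytochrome c and DEVD-Rh110 substrate | schedule = 30 min plus 50 min, RT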
MPTP inh: mitochondrial permeability transition pore inhibitors, primary screen, biochemical, isolated mouse mitochondria, absorbance; 1.4% of 360,000 active; AID 602449, 2012; Ca2+ swelling absorbance, 30 min; inhibition, % at 10 µM;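 active = inhibition of 50% or more, scaled per plate between neutral and stimulator controls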;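 note: 0% = DMSO wells given calcium and 100% = 1 mM EGTA wells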
iPSC survival up: enhancers of single-cell hiPSC survival, primary screen, ATPlite luminescence; 0.044% of 360,000 active; AID 602274, 2012; survival enhancement, % at 20 µM; 100% = ROCK inhibitor wells, 0% = DMSO; in the data active = survival enhancement above about 18%;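 note: cells exposed to compounds for 16 hours before the ATP read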
UBC13 polyUb: UBC13 polyubiquitin chain formation inhibitors, primary screen, biochemical, TR-FRET, uHTS | inhibition, % at 20 µM | 0.47% of 330,000 active | Ubiquitin-conjugating enzyme E2 N (Homo sapiens), P61088 | AID 485273, 2010; in the data active = inhibition above about 45%, passing the limit was not always enough
Target sequence (P61088 whole entry, looked up): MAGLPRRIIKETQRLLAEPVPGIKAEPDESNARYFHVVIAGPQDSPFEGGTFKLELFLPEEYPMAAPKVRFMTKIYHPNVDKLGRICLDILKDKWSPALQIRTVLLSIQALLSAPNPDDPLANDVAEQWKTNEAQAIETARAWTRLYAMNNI
Exocytosis inh: LAMP-1 surface exposure blockers, TALL-104 cells – cell-based, flow cytometry, MLPCN library, primary screen; TALL-104 LAMP-1 surface exposure; cells stimulated with thapsigargin and PMA; inhibition, % at 10 µM; 0.66% of 360,000 active;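 active = inhibition above about 55%, limit read from the data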
beta cell repl: inducers of MIN6 beta-cell proliferation, primary screen, ATP luminescence, uHTS; MIN6 cells proliferation, ATPlite luminescence, 48 h; cells starved in 0.2% serum; 100% = growth in 10% serum; proliferation, % at 10 µM; 0.29% of 330,000 active;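 active = compounds whose signal lies at least 3.5 SD above the mean of all wells on their plate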;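 note: 0% = DMSO-treated cells in low-serum medium and 100% = 10% serum control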
MPTP counter: fluorescence retest of MPTP screen hits in isolated mitochondria, single concentration. 78% of 5,000 active. membrane potential, Rhodamine 123 fluorescence. shares compounds with MPTP inh. inhibition, % at 10 µM; in the data active = inhibition above about 22%;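 note: 0% = DMSO vehicle and 100% = positive control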
* marks the source's active call; other numbers are inactive results.

What do the screens show for `O=C(Nc1ccccc1)Nc1ccc(Cl)c([N+](=O)[O-])c1`?
Apaf1 inhib: 19.5; MPTP inh: 100.8*; iPSC survival up: -1.0; UBC13 polyUb: -8.9; Exocytosis inh: -3.0; beta cell repl: -5.3; MPTP counter: 99.0*

What do the screens show for `O=C(CN1C(=O)CNC1=O)Nc1cc(Cl)cc(Cl)c1`?
Apaf1 inhib: -4.1; MPTP inh: 1.0; iPSC survival up: 0.6; UBC13 polyUb: 13.8; Exocytosis inh: 13.2; beta cell repl: -4.2

How did Cc1c(CC(=O)Nc2ccc(Cl)cc2)sc2ccc(Cl)cc12 do in these assays?
Apaf1 inhib: -8.6; MPTP inh: 87.6*; iPSC survival up: 0.2; UBC13 polyUb: 1.5; Exocytosis inh: -0.5; beta cell repl: -1.8; MPTP counter: 90.7*

Results for Cc1cc(C)n2nc(SCC(=O)N3CCN(c4ccccc4)CC3)nc2n1 ?
Apaf1 inhib: 0.8; MPTP inh: -0.2; iPSC survival up: 4.5; UBC13 polyUb: 0.6; Exocytosis inh: 1.0; beta cell repl: 0.7

Results for CN(C(=O)COC(=O)CNC(=O)c1sc2ccccc2c1Cl)C1CCS(=O)(=O)C1 (stereo not drawn) ?
Apaf1 inhib: 2.2; MPTP inh: 0.1; iPSC survival up: 2.2; UBC13 polyUb: 5.4; Exocytosis inh: -13.5; beta cell repl: 1.3

How did O=C(Nc1ccc(Cl)cc1)c1cnc(-c2ccccc2)nc1-c1ccccc1 do in these assays?
Apaf1 inhib: 9.6; MPTP inh: 72.6*; iPSC survival up: -0.3; UBC13 polyUb: -23.5; Exocytosis inh: 0.6; beta cell repl: -6.3; MPTP counter: 36.2*

What do the screens show for `O=C(Nc1ccc(-c2nc3ccccc3o2)cc1)c1ccc(N2CCOCC2)c([N+](=O)[O-])c1`?
Apaf1 inhib: 8.0; MPTP inh: 87.0*; iPSC survival up: -2.3; UBC13 polyUb: -28.8; Exocytosis inh: -2.8; beta cell repl: -4.0; MPTP counter: 64.2*

What do the screens show for `O=C(O)c1ccc(-c2nc(-c3ccccc3)c(-c3cccs3)[nH]2)cc1`?
Apaf1 inhib: -7.9; MPTP inh: 0.5; iPSC survival up: -0.7; UBC13 polyUb: 13.8; Exocytosis inh: -1.0; beta cell repl: -1.6

How did CCC(C(=O)OCC(=O)Nc1ccc(SC(F)F)cc1)c1ccccc1 (stereo not drawn) do in these assays?
MPTP inh: 77.7*; iPSC survival up: -0.8; Exocytosis inh: 73.2*; MPTP counter: 87.6*

Results for O=C(Nc1cccc([N+](=O)[O-])c1)ONC1=NCCCCC1 ?
Apaf1 inhib: -10.1; MPTP inh: 67.8*; iPSC survival up: 1.9; UBC13 polyUb: -7.3; Exocytosis inh: -1.6; beta cell repl: -0.8; MPTP counter: 76.9*

How did CC1(C)CC(NC(=O)c2cccc(Cl)c2)CC(C)(C)N1 do in these assays?
Apaf1 inhib: -17.8; MPTP inh: 0.5; iPSC survival up: -0.6; UBC13 polyUb: 4.8; Exocytosis inh: -1.4; beta cell repl: -1.2

How did S=C(NCc1cccnc1)Nc1ccc(Cl)c(Cl)c1 do in these assays?
Apaf1 inhib: 0.7; MPTP inh: 71.1*; iPSC survival up: -1.0; UBC13 polyUb: 6.0; Exocytosis inh: 1.7; beta cell repl: -1.4; MPTP counter: 93.0*

How did COc1ccc(NC(=O)c2cc(-c3ccccc3O)n[nH]2)cc1Cl do in these assays?
Apaf1 inhib: -4.2; MPTP inh: 3.4; iPSC survival up: -0.6; UBC13 polyUb: -8.9; Exocytosis inh: -5.3; beta cell repl: -5.6

Results for CC1(C(=O)NS(=O)(=O)c2ccccc2Cl)CCN1C(=O)CCc1ccccc1 (stereo not drawn) ?
MPTP inh: -0.4; iPSC survival up: 3.6; Exocytosis inh: -6.1

How did CC(C)(C)c1ccc(OCc2ccc(C(=O)NCc3cccnc3)o2)cc1 do in these assays?
Apaf1 inhib: 22.9; MPTP inh: 85.2*; iPSC survival up: -1.9; UBC13 polyUb: -21.1; Exocytosis inh: 1.4; beta cell repl: -5.8; MPTP counter: 68.1*

What do the screens show for `OC(c1cc(F)cc(Cl)c1)c1ncc(-c2ccc3ccccc3c2)[nH]1` (stereo not drawn)?
MPTP inh: 13.4; iPSC survival up: 1.6; Exocytosis inh: -9.9

Results for COc1ccc2cc(C3=CCCC3(C)C(=O)O)ccc2c1 (stereo not drawn) ?
MPTP inh: -0.4; iPSC survival up: -2.1; Exocytosis inh: 8.2

How did CC(=O)OCC1OC(n2c(S)c(C#N)c(-c3ccccc3)c(C#N)c2=O)C(OC(C)=O)C(OC(C)=O)C1OC(C)=O (stereo not drawn) do in these assays?
MPTP inh: -1.8; iPSC survival up: -2.5; Exocytosis inh: -11.9

Results for Fc1cccc(NC(=S)NC2CCCCCCC2)c1 ?
Apaf1 inhib: 15.2; MPTP inh: 74.6*; iPSC survival up: 0.2; UBC13 polyUb: -10.7; Exocytosis inh: -2.7; beta cell repl: -7.4; MPTP counter: 97.8*

What do the screens show for `Cc1ccc(NC(=O)Nc2ccc(Cl)cc2)c(Br)c1`?
Apaf1 inhib: 8.0; MPTP inh: 101.5*; iPSC survival up: 1.3; UBC13 polyUb: 2.2; Exocytosis inh: -1.9; beta cell repl: -1.0; MPTP counter: 92.3*

What do the screens show for `O=C(NCc1ccccc1)[C@@H]1CCCN1C(=O)[C@@H]1CCCN1C(=O)c1cccs1`?
MPTP inh: 0.3; iPSC survival up: 0.0; Exocytosis inh: -1.1

How did COc1ccc(OC)c(N(C(=O)c2snc(C(N)=O)c2N)C(C(=O)NCc2ccccc2)c2ccc(O)cc2)c1 (stereo not drawn) do in these assays?
Apaf1 inhib: 12.6; MPTP inh: -0.1; iPSC survival up: 0.1; UBC13 polyUb: -3.5; Exocytosis inh: -5.8; beta cell repl: 7.4

What do the screens show for `CCC(=O)N(C)C[C@H]1Oc2cc(-c3cccnc3)ccc2S(=O)(=O)N([C@H](C)CO)C[C@H]1C`?
MPTP inh: 0.9; iPSC survival up: -0.3; Exocytosis inh: 0.5

Results for COc1ccc(CCN(C)C(=O)CCNS(=O)(=O)c2ccccc2C(F)(F)F)cc1OC ?
Apaf1 inhib: -2.5; MPTP inh: -0.2; iPSC survival up: 0.1; UBC13 polyUb: 5.8; Exocytosis inh: 24.5; beta cell repl: 4.2
